Experimental data as given in ChEMBL document CHEMBL1157144, “Novel 16-membered macrolides modified at C-12 and C-13 positions of midecamycin A1 and miokamycin. Part 1: Synthesis and evaluation of 12,13-carbamate and 12-arylalkylamino-13-hydroxy analogues” (2008).
≈ marks a conversion by molar mass, not a printed value.

Legend:
Format in all cases: functional
[1] = test system: Staphylococcus aureus; test: Antibacterial activity against standard Staphylococcus aureus after 20 hrs by agar dilution method
How it was run: (§1)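 Agar dilution MIC. The inoculum came from a seed culture in Sensitivity test broth. A 5 µl portion of a cell suspension of about 10^6 CFU/ml was inoculated onto Sensitivity disk agar supplemented with 5% horse blood. Plates were incubated at 37 °C for 20 h, then MIC was read.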

[2] = test system: Staphylococcus aureus; test: Antibacterial activity against susceptible Staphylococcus aureus after 20 hrs by agar dilution method; how it was run: as §1
[3] = test system: Staphylococcus aureus; test: Antibacterial activity against ermA-constitutive resistant Staphylococcus aureus after 20 hrs by agar dilution method; how it was run: as §1
[4] = test system: Staphylococcus aureus; test: Antibacterial activity against ermB-inducible resistant Staphylococcus aureus after 20 hrs by agar dilution method; how it was run: as §1
[5] = test system: Staphylococcus aureus; test: Antibacterial activity against ermC-inducible resistant Staphylococcus aureus after 20 hrs by agar dilution method; how it was run: as §1
[6] = test system: Streptococcus pneumoniae; test: Antibacterial activity against susceptible Streptococcus pneumoniae after 20 hrs by agar dilution method
How it was run: (§2)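 MIC by agar dilution. Strains grown on blood agar plates for seed culture. About 5 µl of a suspension of roughly 10^6 CFU/ml spotted onto Sensitivity disk agar with 5% horse blood. Plates incubated at 37 °C for 20 h, then MIC read.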

[7] = test system: Streptococcus pneumoniae; test: Antibacterial activity against ermB-constitutive resistant Streptococcus pneumoniae after 20 hrs by agar dilution method
How it was run: (§3)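 Agar dilution MIC. Streptococcal strains were pre-cultured on blood agar plates. A 5 µl portion of a cell suspension of about 10^6 CFU/ml was inoculated onto Sensitivity disk agar supplemented with 5% horse blood. Plates were incubated at 37 °C for 20 h, then MIC was read.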

[8] = test system: Streptococcus pneumoniae; test: Antibacterial activity against ermB-inducible resistant Streptococcus pneumoniae after 20 hrs by agar dilution method; how it was run: as §3
[9] = test system: Streptococcus pneumoniae; test: Antibacterial activity against mefE efflux-resistant Streptococcus pneumoniae after 20 hrs by agar dilution method; how it was run: as §3
[10] = test system: Streptococcus pyogenes; test: Antibacterial activity against standard Streptococcus pyogenes after 20 hrs by agar dilution method; how it was run: as §2
[11] = test system: Streptococcus pyogenes; test: Antibacterial activity against ermB-constitutive resistant Streptococcus pyogenes after 20 hrs by agar dilution method; how it was run: as §3
[12] = test system: Streptococcus pyogenes; test: Antibacterial activity against mefE efflux-resistant Streptococcus pyogenes after 20 hrs by agar dilution method; how it was run: as §3
[13] = test system: Moraxella catarrhalis; test: Antibacterial activity against standard Moraxella catarrhalis after 20 hrs by agar dilution method; how it was run: as §2
[14] = test system: Haemophilus influenzae; test: Antibacterial activity against standard Haemophilus influenzae after 20 hrs by agar dilution method; how it was run: as §2
[15] = test system: Haemophilus influenzae; test: Antibacterial activity against susceptible Haemophilus influenzae after 20 hrs by agar dilution method; how it was run: as §2

| Structure (SMILES) | MIC [1] | MIC [2] | MIC [3] | MIC [4] | MIC [5] | MIC [6] | MIC [7] | MIC [8] | MIC [9] | MIC [10] | MIC [11] | MIC [12] | MIC [13] | MIC [14] | MIC [15] |
| --- | --- | --- | --- | --- | --- | --- | --- | --- | --- | --- | --- | --- | --- | --- | --- |
| CCC(=O)O[C@@H]1CC(=O)O[C@H](C)C[C@H](O)[C@H](N(C)CCCc2ccccc2)/C=C/[C@H](OC(C)=O)[C@H](C)C[C@H](CC=O)[C@H](O[C@@H]2O[C@H](C)[C@@H](O)[C@H](N(C)C)[C@H]2O)[C@H]1OC | 0.39 µg/mL (≈ 0.475 µM) | 0.78 µg/mL (≈ 0.95 µM) | > 100 µg/mL | 1.56 µg/mL (≈ 1.9 µM) | 1.56 µg/mL (≈ 1.9 µM) | 0.2 µg/mL (≈ 0.244 µM) | > 100 µg/mL | > 100 µg/mL | 0.39 µg/mL (≈ 0.475 µM) | 0.39 µg/mL (≈ 0.475 µM) | > 100 µg/mL | 0.78 µg/mL (≈ 0.95 µM) | 0.025 µg/mL (≈ 0.0305 µM) | 0.39 µg/mL (≈ 0.475 µM) | 3.13 µg/mL (≈ 3.81 µM) |
| CCC(=O)O[C@@H]1CC(=O)O[C@H](C)C[C@H](O)[C@H](N(C)CCCc2cccc3ccccc23)/C=C/[C@H](OC(C)=O)[C@H](C)C[C@H](CC=O)[C@H](O[C@@H]2O[C@H](C)[C@@H](O)[C@H](N(C)C)[C@H]2O)[C@H]1OC | 0.39 µg/mL (≈ 0.448 µM) | 0.78 µg/mL (≈ 0.895 µM) | > 100 µg/mL | 0.78 µg/mL (≈ 0.895 µM) | 0.78 µg/mL (≈ 0.895 µM) | 0.025 µg/mL (≈ 0.0287 µM) | > 100 µg/mL | 100 µg/mL (≈ 115 µM) | 0.1 µg/mL (≈ 0.115 µM) | 0.1 µg/mL (≈ 0.115 µM) | > 100 µg/mL | 0.39 µg/mL (≈ 0.448 µM) | 0.025 µg/mL (≈ 0.0287 µM) | 0.78 µg/mL (≈ 0.895 µM) | 3.13 µg/mL (≈ 3.59 µM) |
| CCC(=O)O[C@@H]1CC(=O)O[C@H](C)C[C@H](O)[C@H](N(C)CCCc2cnc3ccccc3c2)/C=C/[C@H](OC(C)=O)[C@H](C)C[C@H](CC=O)[C@H](O[C@@H]2O[C@H](C)[C@@H](O)[C@H](N(C)C)[C@H]2O)[C@H]1OC | 1.56 µg/mL (≈ 1.79 µM) | 1.56 µg/mL (≈ 1.79 µM) | > 100 µg/mL | 1.56 µg/mL (≈ 1.79 µM) | 1.56 µg/mL (≈ 1.79 µM) | 0.2 µg/mL (≈ 0.229 µM) | > 100 µg/mL | > 100 µg/mL | 0.39 µg/mL (≈ 0.447 µM) | 0.78 µg/mL (≈ 0.894 µM) | > 100 µg/mL | 3.13 µg/mL (≈ 3.59 µM) | 0.2 µg/mL (≈ 0.229 µM) | 1.56 µg/mL (≈ 1.79 µM) | 6.25 µg/mL (≈ 7.17 µM) |
| CCC(=O)O[C@@H]1CC(=O)O[C@H](C)C/C=C/C=C/[C@H](OC(C)=O)[C@H](C)C[C@H](CC=O)[C@H](O[C@@H]2O[C@H](C)[C@@H](O[C@H]3C[C@@](C)(OC(C)=O)[C@@H](OC(=O)CC)[C@H](C)O3)[C@H](N(C)C)[C@H]2O)[C@H]1OC [MIOCAMYCIN] | 0.2 µg/mL (≈ 0.223 µM) | 0.78 µg/mL (≈ 0.869 µM) | > 100 µg/mL | 1.56 µg/mL (≈ 1.74 µM) | 0.78 µg/mL (≈ 0.869 µM) | 0.1 µg/mL (≈ 0.111 µM) | > 100 µg/mL | 6.25 µg/mL (≈ 6.96 µM) | 0.2 µg/mL (≈ 0.223 µM) | 0.1 µg/mL (≈ 0.111 µM) | > 100 µg/mL | 0.2 µg/mL (≈ 0.223 µM) | 0.78 µg/mL (≈ 0.869 µM) | 3.13 µg/mL (≈ 3.49 µM) | 25 µg/mL (≈ 27.8 µM) |
